RGS4 inh – human RGS4 inhibition; B-score at 10 µM; hit rate 0.45% among 310,000; P49798; HEK293 M3R/RGS4 inducible, Fluo-4 calcium flux; hits give high values; triggered by carbachol at its EC20; AID 463165;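 active means B-score, a plate-corrected calcium signal, over three deviations above library mean, with baseline fluorescence within five deviations of library mean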;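 further: RGS4 expression induced by doxycycline in cells with stable M3 receptor; B-score is computed from the integrated fluorescence ratio over baseline after carbachol; higher B-score means a larger calcium signal and so more RGS4 inhibition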
Target sequence (P49798 whole entry, looked up): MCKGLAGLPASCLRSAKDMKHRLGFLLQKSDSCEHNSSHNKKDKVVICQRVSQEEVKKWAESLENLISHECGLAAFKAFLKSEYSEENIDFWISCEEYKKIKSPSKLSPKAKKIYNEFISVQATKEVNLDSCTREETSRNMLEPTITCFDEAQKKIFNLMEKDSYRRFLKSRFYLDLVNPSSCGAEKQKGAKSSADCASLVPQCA
MrgX1 agonist – activates human MrgX1 receptor signaling; MrgX1-HEK293 cells, Fluo-4 calcium fluorescence, agonist mode; hits give high values; B-score at 10 µM; hit rate 0.44% among 310,000;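 active means calcium response B-score plate-corrected fluorescence ratio at least 3 library SD, with starting fluorescence B-score inside 5 SD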
Target sequence (Q96LB2 whole entry, looked up): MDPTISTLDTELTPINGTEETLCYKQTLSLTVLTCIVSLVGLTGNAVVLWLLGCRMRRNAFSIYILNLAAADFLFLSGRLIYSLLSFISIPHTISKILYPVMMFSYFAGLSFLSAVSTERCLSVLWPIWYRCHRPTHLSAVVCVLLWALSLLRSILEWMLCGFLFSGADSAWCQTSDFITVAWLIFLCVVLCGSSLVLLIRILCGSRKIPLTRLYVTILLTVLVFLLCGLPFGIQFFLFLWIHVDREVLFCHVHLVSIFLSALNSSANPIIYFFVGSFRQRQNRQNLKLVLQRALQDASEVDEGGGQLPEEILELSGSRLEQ
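Assay system: stable human MrgX1 HEK293 cell line. Quantity: 15,000 cells per well. Schedule: cells plated overnight, dye loaded 0.5 h 37 °C, 0.5 h room temperature. Detection: Fluo-4 NW calcium-flux fluorescence, kinetic read. Read-out basis: peak-minus-minimum fluorescence over baseline, converted to B scores. Control set: positive and negative control wells on each plate.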
MrgX1 allo act – human MrgX1 positive allosteric modulation, primary screen; MrgX1-HEK293, Fluo-4 calcium flux, FDSS; hits give high values; B-score at 10 µM; hit rate 0.63% among 310,000; AID 588675;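 active means plate-corrected calcium response at least 3 library SD above typical, normal starting fluorescence, not activating the receptor alone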;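 further: compound read alongside a low EC10 to EC30 dose of BAM8-22 agonist; peak minus trough fluorescence over baseline measured at the second addition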
RGS4 act – RGS4 potentiation or activation; HEK293 M3R/inducible RGS4, carbachol calcium flux Fluo4; hits give low values; B-score at 10 µM; hit rate 0.92% among 310,000; AID 463111;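 active means B-score of the integrated calcium signal more than 4 SD below the library mean, with starting fluorescence not abnormally high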;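 further: negative B-score means reduced calcium response which marks RGS4 activation or potentiation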
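System – HEK293 FlpIn-TREx cells, stable M3R, doxycycline-inducible RGS4 · Reagent – ECmax carbachol challenge · Times – compound preincubation 20 min at room temperature before agonist · Technique – Fluo4 fluorescence kinetic imaging of calcium · Measure – B score of integrated Fluo4 ratio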
MrgX1 antag – human MrgX1 receptor antagonism, primary screen; Q96LB2; MRGX1-HEK293 calcium flux, Fluo-4, BAM8-22 antagonism; hits give low values; B-score at 10 µM; hit rate 1.3% among 310,000; AID 588676;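 active means calcium-response B-score plate-corrected more than 3 library SD below zero, starting fluorescence within 5 deviations, no agonist response on first addition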;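 further: peak minus trough fluorescence over baseline after final BAM8-22 challenge near maximal dose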
RGS4 activ val – confirmation of RGS4 activators. shares compounds with RGS4 act. HEK293 M3R/RGS4 inducible, carbachol calcium flux Fluo4. inhibition, % at 10 µM. hit rate 89% among 1,100. AID 602282;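 active means inhibition above 3 SD of the buffer control wells, cut at about 41% in these data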;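 further: signal is the integrated peak-minus-minimum Fluo4 fluorescence over baseline ratio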
M3R Ca counter – activity in cells without induced RGS4 expression; shares compounds with RGS4 act; hit rate 82% among 1,100; inhibition, % at 10 µM; HEK293 M3R non-induced RGS4, Fluo4 calcium flux; after carbachol challenge at its EC90;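 active means inhibition exceeding 3 SD of buffer-only control wells, cut at about 26% in these data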;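 further: percent drop in integrated peak-minus-baseline over baseline Fluo4 ratio after carbachol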
Numbers without * were called inactive; i = inactive; nt = not tested or not shown. Shown are actives, neighbours in structure and some others; about 3.5% of the full set was active somewhere.

SMILES | RGS4 inh | MrgX1 agonist | MrgX1 allo act | RGS4 act | MrgX1 antag | RGS4 activ val | M3R Ca counter
CCC1CCCCN1C(=O)c1sc2ncnc(N(CC)CC)c2c1C (centres undefined) | i | i | i | i | i | nt | nt
CCCc1cc(C(=O)Nc2cccc3ccccc23)n(C)n1 | i | i | i | i | i | nt | nt
COC(=O)c1ccc(N(CC(=O)NC2CCCC2)C(=O)c2ccc(C)s2)cc1 | i | i | i | -8.94* | i | 0.0 | 0.0
O=C(Nc1ccncc1)Nc1ccncc1 | i | i | i | i | i | nt | nt
CCCN1CCN(c2ncnc3scc(C4COc5ccccc5O4)c23)CC1 (centres undefined) | i | i | i | -12.5* | i | 92.0* | 61.8*
CN(CC(=O)Nc1ccc(Cl)cc1)C(=O)c1cc(-c2cccs2)nn1-c1ccccc1 | i | i | i | -8.52* | i | 87.5* | 41.8*
C=CCNc1nc(N2CCCCC2)c(C#N)c2c1CN(Cc1ccccc1)CC2 | i | i | i | -8.89* | i | 94.0* | 80.8*
CCCCCCCCCC(=O)N/N=C(\C)c1cccnc1 | i | i | i | i | i | nt | nt
COc1cc2nc(N(CCCN(C)C)C(=O)c3ccc(S(=O)(=O)N(C)C4CCCCC4)cc3)sc2cc1OC | i | i | i | i | i | nt | nt
CC(C)(C)N(Cc1ccccc1)C(=O)c1ccc2c(c1)OCCO2 | i | i | i | -9.2* | i | 92.0* | 53.8*
COc1ccc(OC)c(S(=O)(=O)Nc2ccc(OCC(=O)O)cc2)c1 | i | i | i | i | i | nt | nt
COc1cccc2sc(/N=C/N(C)C)nc12 | i | i | i | i | i | nt | nt
Cc1cc(C)c2[nH]c(C)c(CN3CCCCCC3)c(=O)c2c1 | i | i | i | -10.9* | i | 42.0* | 83.8*
CCN(CC)CC#CCC(O)(c1ccccc1)c1ccccc1 | i | i | i | -7.69* | i | 90.0* | 51.8*
Cc1ccc(N(CC(=O)NCc2ccco2)C(=O)CNS(=O)(=O)c2ccccc2)c(C)c1 | i | i | i | i | i | nt | nt
COc1cccc(NC(=O)NCc2ccccc2Cl)c1 | i | i | i | i | i | nt | nt
CCn1c2ccccc2c2cc(/C=N/n3c(-c4cc(C)[nH]n4)n[nH]c3=S)ccc21 | i | i | i | -7.75* | i | 69.5* | 42.3*
COc1ccc(S(=O)(=O)N(C)C)cc1NC(=O)[C@H](Cc1ccccc1)N1C(=O)c2ccccc2C1=O | i | i | i | -9.45* | i | 93.0* | 57.8*
COc1cccc(-n2nnnc2SCC(=O)Nc2ccccc2OC)c1 | i | i | i | i | i | nt | nt
CC1CCN(S(=O)(=O)c2ccc3c(ccn3CCC(=O)NC(C)C)c2)CC1 | i | i | i | -7.88* | i | 0.0 | 0.0
Cc1cccc(NC(=O)C2CCN(S(=O)(=O)c3c(C)c(C)cc(C)c3C)CC2)n1 | i | i | i | -10.7* | i | 89.5* | 64.3*
O=C(Cn1cnc2cc([N+](=O)[O-])ccc2c1=O)NC(c1ccccc1)c1ccccc1 | i | i | i | i | i | nt | nt
CCCCSc1nnc(-c2ccccc2NC(C)=O)c(=O)[nH]1 | i | i | i | i | i | nt | nt
COC(=O)c1ccc(NC(=S)Nc2ccccc2)cc1 | i | i | i | i | i | nt | nt
COc1ccc(NC(=O)CSc2cn[nH]n2)cc1OC | i | i | i | i | i | nt | nt
SMILES | RGS4 inh | MrgX1 agonist | MrgX1 allo act | RGS4 act | MrgX1 antag | RGS4 activ val | M3R Ca counter
N#C/C(=C/c1ccc(N2CCCCC2)o1)C(=O)Nc1ccc2ccccc2c1 | i | nt | nt | i | nt | nt | nt
COC(=O)c1ccc(CN2CCN(C3CCCC3)C(CCO)C2)cc1 (centres undefined) | i | i | i | -9.34* | i | 91.5* | 67.3*
O=C(NCc1nc2ccccc2[nH]1)C1=C[C@@H](c2ccc3c(c2)OCO3)C[C@@H](OCc2ccc(CO)cc2)O1 | i | nt | nt | i | nt | nt | nt
FC(F)(F)c1cccc(NCc2n[nH]c(=S)n2C2CCCCC2)c1 | i | i | i | -8.38* | i | 85.0* | 51.8*
Cc1csc(NC(=O)c2cc(-c3ccccc3)nc3ccccc23)n1 | i | i | i | -7.82* | i | 85.5* | 42.8*
Cc1ccnc(Nc2nc(-c3ccc(F)cc3)cs2)c1 | i | i | i | -8.75* | i | 91.5* | 74.3*
OC(CNCc1ccc(Cl)cc1)(c1ccccc1)c1ccc(F)cc1 (centres undefined) | i | i | i | -9.37* | i | 94.0* | 85.8*
O=C(c1cnc2n(c1=O)CCS2)N1CCc2ccccc21 | i | i | i | i | i | nt | nt
CC(C)(CC(=O)O)CC(=O)NCc1c(Cl)cccc1Oc1ccccc1 | i | i | i | i | i | nt | nt
CCOC(=O)c1c(-c2cccs2)csc1NC(C)=O | i | i | i | i | i | nt | nt
Cc1ccn(S(=O)(=O)c2ccc(C(C)(C)C)cc2)n1 | i | i | i | -7.85* | i | 92.0* | 25.8*
OC(c1cc(-c2ccc(Cl)cc2)nc2ccccc12)C1CCCCN1 (centres undefined) | i | i | i | i | i | nt | nt
CCOc1ccc(N(CC(=O)N2CCc3ccccc32)S(=O)(=O)c2c(C)noc2C)cc1 | i | i | i | i | i | nt | nt
CCc1cccc(NC(=O)CN(c2ccc(OC)cc2)S(=O)(=O)c2c(C)n[nH]c2C)c1 | i | i | i | i | i | nt | nt
COc1ccc2cc(C(=O)N3CCC(Cc4ccccc4)CC3)[nH]c2c1 | i | i | i | -7.92* | i | 0.0 | 0.0
CCN(CC(=O)Nc1ccccc1OC)C(=O)c1cc(-c2ccccc2)nn1-c1ccccc1 | i | i | i | -7.85* | i | 92.0* | 66.8*
CCN(CC(=O)Nc1c(F)cccc1F)C(=O)c1cc(-c2cccs2)nn1-c1ccccc1 | i | i | i | -9.39* | i | 52.5* | 83.8*
NC(Cc1c[nH]c2ccccc12)C(=O)Nc1ccccc1 (centres undefined) | i | i | i | i | i | nt | nt
CC(C)c1ccc(/C=C(\c2nc3ccccc3[nH]2)S(=O)(=O)c2ccccc2)cc1 | i | i | i | i | i | nt | nt
CCc1ccc(OCCNC(=O)c2ccccc2SCc2ccccc2)cc1 | i | i | i | -11.3* | i | 94.0* | 79.8*
